In ChEMBL document CHEMBL1126160, “Synthesis and structure-activity relationships of 7-diazabicycloalkylquinolones, including danofloxacin, a new quinolone antibacterial agent for veterinary medicine” (J Med Chem, 1992):
Converted amounts (≈) assume the structure as drawn.

Test system: Phocaeicola vulgatus
Assay: In vitro antibacterial activity against anaerobically grown Bacteroides vulgatus (78D029)
Type: functional
Settings: not given
Summary of the method: (§1)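 Agar dilution MICs. Anaerobic strains were tested on tryptose agar with 5% bovine blood and incubated 48 h at 39 °C in an anaerobe chamber under N2/CO2/H2 (80:10:10).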

| Compound | MIC [µg/mL] |
| --- | --- |
| CCn1cc(C(=O)O)c(=O)c2cc(F)c(N3CC[C@H]4CCC(C3)N4C)c(F)c21 | > 3.13 |
| Cl.O.O=C(O)c1cn(C2CC2)c2cc(N3CCN4CCC3CC4)c(F)cc2c1=O | 0.39 |
| CN1C[C@@H]2C[C@H]1CN2c1c(F)cc2c(=O)c(C(=O)O)cn(-c3ccc(F)cc3F)c2c1Cl | 0.78 (≈ 1.68 µM) |
| CCn1cc(C(=O)O)c(=O)c2cc(F)c(N3C[C@@H]4C[C@H]3CN4)cc21 | > 3.13 |
| O=C(O)c1cn(C2CC2)c2cc(N3CCN4CCCC3C4)c(F)cc2c1=O (stereo not drawn) | 0.78 (≈ 2.1 µM) |

Test system: Pasteurella multocida
Assay: In vivo protective dose was evaluated against Pasteurella multocida (59A006) in mouse(sc)
Type: functional
Settings: read-out: PD50
Summary of the method: (§2)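 Female CF-1 mice (15 g), groups of 10, challenged ip with 0.5 mL bacterial suspension (P. multocida 59A006 or E. coli 51A266 at 3.0 × 10^8 cfu/mL; S. choleraesuis 58B010 at 8.5 × 10^2 cfu/mL). Drug given sc or po at 30 min, 4 h and 24 h after challenge; survival recorded at 96 h; PD50 by probit analysis.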

| Compound | ED50 [mg/kg] |
| --- | --- |
| O=C(O)c1cn(C2CC2)c2cc(N3CCN4CCCC3C4)c(F)cc2c1=O (stereo not drawn) | 0.15 |

Test system: Escherichia coli
Assay: Escherichia coli DNA cleavage endpoint value which is the minimum amount required (in micro g/mL) to induce detectable cleavage of supercoiled pBR322 substrate to linear form (gyrase)
Type: functional
Settings: read-out: MIC
Summary of the method: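 DNA gyrase A and B subunits were purified from E. coli overproducers. About 2 units of holoenzyme were incubated with pBR322 in Tris-HCl pH 7.5 containing MgCl2, spermidine, DTT, 0.2 mM ATP, BSA and tRNA. Drug was added as 2-fold serial dilutions, and reactions ran for 60 min at 25 °C. Reactions were stopped with SDS and proteinase K, then run on agarose and stained with ethidium. The endpoint was the lowest concentration giving detectable linear DNA.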

| Compound | minimum concentration inducing gyrase-mediated DNA cleavage [µg/mL] |
| --- | --- |
| CCn1cc(C(=O)O)c(=O)c2cc(F)c(N3CC[C@H]4CCC(C3)N4C)c(F)c21 | 3.12 |
| Cl.O.O=C(O)c1cn(C2CC2)c2cc(N3CCN4CCC3CC4)c(F)cc2c1=O | 0.39 |
| CN1C[C@@H]2C[C@H]1CN2c1c(F)cc2c(=O)c(C(=O)O)cn(-c3ccc(F)cc3F)c2c1Cl | 3.12 |
| CCn1cc(C(=O)O)c(=O)c2cc(F)c(N3C[C@@H]4C[C@H]3CN4)cc21 | 3.12 |
| O=C(O)c1cn(C2CC2)c2cc(N3CCN4CCCC3C4)c(F)cc2c1=O (stereo not drawn) | 0.78 |

Test system: Actinobacillus pleuropneumoniae
Assay: In vitro antibacterial activity against anaerobically grown Actinobacillus pleuropneumoniae ([…])
Type: functional
Settings: not given
Summary of the method: as §1

| Compound | MIC [µg/mL] |
| --- | --- |
| CCn1cc(C(=O)O)c(=O)c2cc(F)c(N3CC[C@H]4CCC(C3)N4C)c(F)c21 | 0.78 (≈ 1.99 µM) |
| Cl.O.O=C(O)c1cn(C2CC2)c2cc(N3CCN4CCC3CC4)c(F)cc2c1=O | 0.05 |
| CN1C[C@@H]2C[C@H]1CN2c1c(F)cc2c(=O)c(C(=O)O)cn(-c3ccc(F)cc3F)c2c1Cl | 0.1 (≈ 0.216 µM) |
| CCn1cc(C(=O)O)c(=O)c2cc(F)c(N3C[C@@H]4C[C@H]3CN4)cc21 | 0.39 (≈ 1.18 µM) |
| O=C(O)c1cn(C2CC2)c2cc(N3CCN4CCCC3C4)c(F)cc2c1=O (stereo not drawn) | 0.02 (≈ 0.0538 µM) |

Test system: Staphylococcus aureus
Assay: In vitro antibacterial activity against aerobically grown Staphylococcus aureus (54B004)
Type: functional
Settings: not given
Summary of the method: (§3)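 Agar dilution MICs. Aerobic strains were tested on brain heart infusion agar and incubated aerobically at 37 °C for 18–20 h.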

| Compound | MIC [µg/mL] |
| --- | --- |
| CCn1cc(C(=O)O)c(=O)c2cc(F)c(N3CC[C@H]4CCC(C3)N4C)c(F)c21 | 0.78 (≈ 1.99 µM) |
| Cl.O.O=C(O)c1cn(C2CC2)c2cc(N3CCN4CCC3CC4)c(F)cc2c1=O | 0.05 |
| CN1C[C@@H]2C[C@H]1CN2c1c(F)cc2c(=O)c(C(=O)O)cn(-c3ccc(F)cc3F)c2c1Cl | 0.2 (≈ 0.431 µM) |
| CCn1cc(C(=O)O)c(=O)c2cc(F)c(N3C[C@@H]4C[C@H]3CN4)cc21 | > 1.56 |
| O=C(O)c1cn(C2CC2)c2cc(N3CCN4CCCC3C4)c(F)cc2c1=O (stereo not drawn) | 0.1 (≈ 0.269 µM) |

Test system: Salmonella enterica
Assay: In vitro antibacterial activity against aerobically grown Salmonella choleraesuis (58B015)
Type: functional
Settings: not given

| Compound | MIC [µg/mL] |
| --- | --- |
| CCn1cc(C(=O)O)c(=O)c2cc(F)c(N3CC[C@H]4CCC(C3)N4C)c(F)c21 | 1.56 (≈ 3.99 µM) |
| Cl.O.O=C(O)c1cn(C2CC2)c2cc(N3CCN4CCC3CC4)c(F)cc2c1=O | 0.02 |
| CN1C[C@@H]2C[C@H]1CN2c1c(F)cc2c(=O)c(C(=O)O)cn(-c3ccc(F)cc3F)c2c1Cl | 0.39 (≈ 0.841 µM) |
| CCn1cc(C(=O)O)c(=O)c2cc(F)c(N3C[C@@H]4C[C@H]3CN4)cc21 | 0.39 (≈ 1.18 µM) |
| O=C(O)c1cn(C2CC2)c2cc(N3CCN4CCCC3C4)c(F)cc2c1=O (stereo not drawn) | 0.05 (≈ 0.135 µM) |

Test system: Bordetella bronchiseptica
Assay: In vitro antibacterial activity against aerobically grown Bordetella bronchiseptica (73A009)
Type: functional
Settings: not given
Summary of the method: as §3

| Compound | MIC [µg/mL] |
| --- | --- |
| CCn1cc(C(=O)O)c(=O)c2cc(F)c(N3CC[C@H]4CCC(C3)N4C)c(F)c21 | 1.56 (≈ 3.99 µM) |
| Cl.O.O=C(O)c1cn(C2CC2)c2cc(N3CCN4CCC3CC4)c(F)cc2c1=O | 0.39 |
| CN1C[C@@H]2C[C@H]1CN2c1c(F)cc2c(=O)c(C(=O)O)cn(-c3ccc(F)cc3F)c2c1Cl | > 1.56 |
| CCn1cc(C(=O)O)c(=O)c2cc(F)c(N3C[C@@H]4C[C@H]3CN4)cc21 | 1.56 (≈ 4.71 µM) |
| O=C(O)c1cn(C2CC2)c2cc(N3CCN4CCCC3C4)c(F)cc2c1=O (stereo not drawn) | 0.78 (≈ 2.1 µM) |

Test system: Escherichia coli
Assay: In vivo protective dose was evaluated against Escherichia coli (51A266) in mouse(sc)
Type: functional
Settings: read-out: PD50
Summary of the method: as §2

| Compound | ED50 [mg/kg] |
| --- | --- |
| Cl.O.O=C(O)c1cn(C2CC2)c2cc(N3CCN4CCC3CC4)c(F)cc2c1=O | 0.09 |
| O=C(O)c1cn(C2CC2)c2cc(N3CCN4CCCC3C4)c(F)cc2c1=O (stereo not drawn) | 0.31 |

Test system: Pasteurella multocida
Assay: In vitro antibacterial activity against aerobically grown Pasteurella multocida (59A006)
Type: functional
Settings: not given
Summary of the method: as §3

| Compound | MIC [µg/mL] |
| --- | --- |
| CCn1cc(C(=O)O)c(=O)c2cc(F)c(N3CC[C@H]4CCC(C3)N4C)c(F)c21 | 0.2 (≈ 0.511 µM) |
| Cl.O.O=C(O)c1cn(C2CC2)c2cc(N3CCN4CCC3CC4)c(F)cc2c1=O | < 0.002 |
| CN1C[C@@H]2C[C@H]1CN2c1c(F)cc2c(=O)c(C(=O)O)cn(-c3ccc(F)cc3F)c2c1Cl | 0.01 (≈ 0.0216 µM) |
| CCn1cc(C(=O)O)c(=O)c2cc(F)c(N3C[C@@H]4C[C@H]3CN4)cc21 | 0.2 (≈ 0.604 µM) |
| O=C(O)c1cn(C2CC2)c2cc(N3CCN4CCCC3C4)c(F)cc2c1=O (stereo not drawn) | 0.002 (≈ 0.00538 µM) |

Test system: not listed separately
Assay: In vitro evaluation for antibacterial activity against anaerobically grown Treponema hyodysenteriae (94A007)
Type: functional
Settings: Brachyspira hyodysenteriae

| Compound | MIC [µg/mL] |
| --- | --- |
| CCn1cc(C(=O)O)c(=O)c2cc(F)c(N3CC[C@H]4CCC(C3)N4C)c(F)c21 | > 3.13 |
| Cl.O.O=C(O)c1cn(C2CC2)c2cc(N3CCN4CCC3CC4)c(F)cc2c1=O | 0.39 |
| CN1C[C@@H]2C[C@H]1CN2c1c(F)cc2c(=O)c(C(=O)O)cn(-c3ccc(F)cc3F)c2c1Cl | > 3.13 |
| CCn1cc(C(=O)O)c(=O)c2cc(F)c(N3C[C@@H]4C[C@H]3CN4)cc21 | 1.56 (≈ 4.71 µM) |
| O=C(O)c1cn(C2CC2)c2cc(N3CCN4CCCC3C4)c(F)cc2c1=O (stereo not drawn) | 0.2 (≈ 0.538 µM) |

Test system: Trueperella pyogenes
Assay: In vitro antibacterial activity against anaerobically grown Actinomyces pyogenes (14D002)
Type: functional
Settings: not given
Summary of the method: as §1

| Compound | MIC [µg/mL] |
| --- | --- |
| CCn1cc(C(=O)O)c(=O)c2cc(F)c(N3CC[C@H]4CCC(C3)N4C)c(F)c21 | > 3.13 |
| Cl.O.O=C(O)c1cn(C2CC2)c2cc(N3CCN4CCC3CC4)c(F)cc2c1=O | 1.56 |
| CN1C[C@@H]2C[C@H]1CN2c1c(F)cc2c(=O)c(C(=O)O)cn(-c3ccc(F)cc3F)c2c1Cl | 3.13 (≈ 6.75 µM) |
| CCn1cc(C(=O)O)c(=O)c2cc(F)c(N3C[C@@H]4C[C@H]3CN4)cc21 | 3.13 (≈ 9.45 µM) |
| O=C(O)c1cn(C2CC2)c2cc(N3CCN4CCCC3C4)c(F)cc2c1=O (stereo not drawn) | 3.13 (≈ 8.43 µM) |

Test system: not listed separately
Assay: In vitro antibacterial activity against Aerobically grown Pasteurella haemolytica (59B018)
Type: functional
Settings: Mannheimia haemolytica
Summary of the method: as §3

| Compound | MIC [µg/mL] |
| --- | --- |
| CCn1cc(C(=O)O)c(=O)c2cc(F)c(N3CC[C@H]4CCC(C3)N4C)c(F)c21 | 0.78 (≈ 1.99 µM) |
| Cl.O.O=C(O)c1cn(C2CC2)c2cc(N3CCN4CCC3CC4)c(F)cc2c1=O | 0.01 |
| CN1C[C@@H]2C[C@H]1CN2c1c(F)cc2c(=O)c(C(=O)O)cn(-c3ccc(F)cc3F)c2c1Cl | 0.1 (≈ 0.216 µM) |
| CCn1cc(C(=O)O)c(=O)c2cc(F)c(N3C[C@@H]4C[C@H]3CN4)cc21 | 0.39 (≈ 1.18 µM) |
| O=C(O)c1cn(C2CC2)c2cc(N3CCN4CCCC3C4)c(F)cc2c1=O (stereo not drawn) | 0.02 (≈ 0.0538 µM) |

Test system: Escherichia coli
Assay: In vitro antibacterial activity against aerobically grown Escherichia coli (51A538)
Type: functional
Settings: not given
Summary of the method: as §3

| Compound | MIC [µg/mL] |
| --- | --- |
| CCn1cc(C(=O)O)c(=O)c2cc(F)c(N3CC[C@H]4CCC(C3)N4C)c(F)c21 | 0.39 (≈ 0.996 µM) |
| Cl.O.O=C(O)c1cn(C2CC2)c2cc(N3CCN4CCC3CC4)c(F)cc2c1=O | 0.02 |
| CN1C[C@@H]2C[C@H]1CN2c1c(F)cc2c(=O)c(C(=O)O)cn(-c3ccc(F)cc3F)c2c1Cl | 0.2 (≈ 0.431 µM) |
| CCn1cc(C(=O)O)c(=O)c2cc(F)c(N3C[C@@H]4C[C@H]3CN4)cc21 | 0.78 (≈ 2.35 µM) |
| O=C(O)c1cn(C2CC2)c2cc(N3CCN4CCCC3C4)c(F)cc2c1=O (stereo not drawn) | 0.05 (≈ 0.135 µM) |

Test system: Clostridium perfringens
Assay: microbe, parasite or virus in culture
Type: functional
Settings: not given

| Compound | MIC [µg/mL] |
| --- | --- |
| CCn1cc(C(=O)O)c(=O)c2cc(F)c(N3CC[C@H]4CCC(C3)N4C)c(F)c21 | 3.13 (≈ 8 µM) |
| Cl.O.O=C(O)c1cn(C2CC2)c2cc(N3CCN4CCC3CC4)c(F)cc2c1=O | 0.05 |
| CN1C[C@@H]2C[C@H]1CN2c1c(F)cc2c(=O)c(C(=O)O)cn(-c3ccc(F)cc3F)c2c1Cl | 0.39 (≈ 0.841 µM) |
| CCn1cc(C(=O)O)c(=O)c2cc(F)c(N3C[C@@H]4C[C@H]3CN4)cc21 | 0.39 (≈ 1.18 µM) |
| O=C(O)c1cn(C2CC2)c2cc(N3CCN4CCCC3C4)c(F)cc2c1=O (stereo not drawn) | 0.2 (≈ 0.538 µM) |
